Experimental data: ChEMBL document CHEMBL1177701, “Synthesis, biological evaluation, and structure-activity relationships of dithiolethiones as inducers of cytoprotective phase 2 enzymes” (J Med Chem, 2010)

test system: Rattus norvegicus; test: Ex vivo induction of NQO1 in Sprague-Dawley rat liver at 7.5 umol/kg/day, po for 10 days measured on day 11 relative to control; assay type: functional
How it was run: (§1)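 Organs taken from the same rats used for the bladder study: female Sprague-Dawley, compound at 7.5 µmol/kg/day by gavage or soya oil for 10 days, killed on day 11. GI contents rinsed out under cold water and tissues stored at −80°C. Homogenized in 0.2% Triton X-100 and centrifuged. Supernatant NQO1 activity measured by the Ernster method, expressed as treated/control.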

Row | SMILES | fold change (FC)
1 | COC(=O)C1CCc2c1ssc2=S (stereo not drawn) | 1.1
2 | CCOC(=O)c1cssc1=S | 1.04

test system: Rattus norvegicus; test: Ex vivo induction of NQO1 in Sprague-Dawley rat kidney at 7.5 umol/kg/day, po for 10 days measured on day 11 relative to control; assay type: functional; how it was run: as §1

Row | SMILES | fold change (FC)
3 | COC(=O)C1CCc2c1ssc2=S (stereo not drawn) | 1.76
4 | CCOC(=O)c1cssc1=S | 1.47

test system: Rattus norvegicus; test: Ex vivo induction of NQO1 in Sprague-Dawley rat lung at 7.5 umol/kg/day, po for 10 days measured on day 11 relative to control; assay type: functional; how it was run: as §1

Row | SMILES | fold change (FC)
5 | COC(=O)C1CCc2c1ssc2=S (stereo not drawn) | 1.08
6 | CCOC(=O)c1cssc1=S | 1.21

test system: Rattus norvegicus; test: Ex vivo induction of NQO1 in Sprague-Dawley rat duodenum at 7.5 umol/kg/day, po for 10 days measured on day 11 relative to control; assay type: functional; how it was run: as §1

Row | SMILES | fold change (FC)
7 | COC(=O)C1CCc2c1ssc2=S (stereo not drawn) | 1.14
8 | CCOC(=O)c1cssc1=S | 1.21

test system: Rattus norvegicus; test: Ex vivo induction of NQO1 in Sprague-Dawley rat jejunum at 7.5 umol/kg/day, po for 10 days measured on day 11 relative to control; assay type: functional; how it was run: as §1

Row | SMILES | fold change (FC)
9 | COC(=O)C1CCc2c1ssc2=S (stereo not drawn) | 1.11
10 | CCOC(=O)c1cssc1=S | 1.04

test system: Rattus norvegicus; test: Ex vivo induction of NQO1 in Sprague-Dawley rat ileum at 7.5 umol/kg/day, po for 10 days measured on day 11 relative to control; assay type: functional; how it was run: as §1

Row | SMILES | fold change (FC)
11 | COC(=O)C1CCc2c1ssc2=S (stereo not drawn) | 1.07
12 | CCOC(=O)c1cssc1=S | 1.11

test system: Rattus norvegicus; test: Ex vivo induction of NQO1 in Sprague-Dawley rat colon at 7.5 umol/kg/day, po for 10 days measured on day 11 relative to control; assay type: functional; how it was run: as §1

Row | SMILES | fold change (FC)
13 | COC(=O)C1CCc2c1ssc2=S (stereo not drawn) | 1.07
14 | CCOC(=O)c1cssc1=S | 0.98

test system: Rattus norvegicus; test: Ex vivo induction of NQO1 in Sprague-Dawley rat bladder at 7.5 umol/kg/day, po for 10 days measured on day 11 relative to control; assay type: functional
How it was run: (§2)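 Female Sprague-Dawley rats, 6 per group, gavaged with compound at 7.5 µmol/kg/day or soya oil for 10 days and killed on day 11. Bladder homogenized in ice-cold 0.2% Triton X-100 and cleared by centrifugation. NQO1 activity measured by the Ernster method, GST by the Habig method. Reported as treated/control mean ± SEM, ANOVA with Student-Newman-Keuls test.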

Row | SMILES | fold change (FC)
15 | Cc1cssc1=S | 1.83
16 | CCOC(=O)c1c(N)ssc1=S | 2.03
17 | S=c1ssc2c1CCCC2 | 1.46
18 | O=c1ssc2c1CCC2 | 1.24
19 | COC(=O)C1CCc2c1ssc2=S (stereo not drawn) | 4.39
20 | CCOC(=O)c1cssc1=S | 4.82

test system: Rattus norvegicus; test: Ex vivo induction of GST in Sprague-Dawley rat bladder at 7.5 umol/kg/day, po for 10 days measured on day 11 relative to control; assay type: functional; how it was run: as §2

Row | SMILES | fold change (FC)
21 | Cc1cssc1=S | 1.23
22 | CCOC(=O)c1c(N)ssc1=S | 1.25
23 | S=c1ssc2c1CCCC2 | 1.05
24 | O=c1ssc2c1CCC2 | 1.11
25 | COC(=O)C1CCc2c1ssc2=S (stereo not drawn) | 2.31
26 | CCOC(=O)c1cssc1=S | 2.76

test system: Rattus norvegicus; test: Ex vivo induction of NQO1 in Sprague-Dawley rat stomach at 7.5 umol/kg/day, po for 10 days measured on day 11 relative to control; assay type: functional; how it was run: as §1

Row | SMILES | fold change (FC)
27 | COC(=O)C1CCc2c1ssc2=S (stereo not drawn) | 1.98
28 | CCOC(=O)c1cssc1=S | 2.15
